Legend:
[1] = test system: CD4+ 1B6 Rag2−/− T cell lines; test: Cytokine ELISA on 1B6 T cell lines; format: cell-based, mouse; settings: supernatants after 40 h, Fig. 3
Q1.1B6 T cell clone = settings: representative experiment; cited from earlier work
[2] = test system: peripheral CD4+ T cells of the 1B6 transgenic mouse; test: Proliferation of naive ex-vivo 1B6 TCR transgenic T cells; format: cell-based; settings: LNCs from 1B6 TCR transgenic mouse, [3H]thymidine added after 48 h; Fig. 1
Outline: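 Lymph node cells from a 1B6 TCR transgenic mouse were stimulated in culture with different peptide ligands. Per the general proliferation method, cultures were run in triplicate. After 48 h, [3H]thymidine (1 μCi/well) was added for the final 16 h before harvest. Incorporation was read by scintillation counting.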

I-A^s = target: T1, I-A^s (Mus musculus, UniProt P06345+P14437); settings: binding to I-A^s relative to W144 (1.0); cited from earlier work
T1 sequence (P14437 1-233): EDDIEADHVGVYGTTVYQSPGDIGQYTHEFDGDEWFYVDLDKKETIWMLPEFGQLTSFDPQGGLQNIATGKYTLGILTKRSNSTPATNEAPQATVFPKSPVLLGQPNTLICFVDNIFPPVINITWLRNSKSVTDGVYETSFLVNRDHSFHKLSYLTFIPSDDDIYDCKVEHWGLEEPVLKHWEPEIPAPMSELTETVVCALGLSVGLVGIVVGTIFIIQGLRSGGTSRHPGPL
T1 sequence (P06345 28-263): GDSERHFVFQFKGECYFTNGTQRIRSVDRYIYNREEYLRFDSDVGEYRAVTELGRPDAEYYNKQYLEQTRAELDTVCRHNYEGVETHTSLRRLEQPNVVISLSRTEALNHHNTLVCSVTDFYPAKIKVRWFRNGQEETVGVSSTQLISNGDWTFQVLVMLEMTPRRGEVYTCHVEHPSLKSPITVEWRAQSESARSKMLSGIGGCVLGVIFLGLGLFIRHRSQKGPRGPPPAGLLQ

Sequence | Secretion of IL-2 by desensitized cells [1] | Cytokine IL-4 (Q1.1B6 T cell clone) [pg/mL] | Cytokine TNF-α (Q1.1B6 T cell clone) [pg/mL] | Stimulatory potential for proliferation (hierarchy of response) [2] | Relative MHC binding (I-A^s) | Cytokine IFN-γ (Q1.1B6 T cell clone) | Cytokine IL-2 (Q1.1B6 T cell clone) [pg/mL]
HSLGKLLGHPDKF [Ligand L144] | selectively blunted | 390 | 420 | superagonist ligand | 0.8 | – | –
HSLGKQLGHPDKF [Ligand Q144] | – | 200 | <50 | agonist | 0.6 | 9,052 pg/ml | <50
HSLGKWLGHPDKF [Ligand W144, reference compound] | – | <50 | <50 | weaker ligand | 1.0 | 420 pg/mL | <50
